Assay outcomes (PubChem BioAssay)
Pf Dd2 inh: inhibitors of Plasmodium falciparum Dd2 growth; 94,000 compounds, 2.3% hits; activity change, % at 10 µM; P. falciparum Dd2 growth, SYBR Green, 72 h; stronger effect = lower value; AID 1159554; in the data active = activity change below about -80%; inconclusive = no clear call, values can overlap the other calls
T cruzi growth-1: blocks T. cruzi growth in NIH3T3 culture. T. cruzi beta-gal in NIH3T3, GalScreen luminescence, 90 h. inhibition, % at 8.34 µM. 77,000 compounds, 5.9% hits. AID 624255;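 active = mean inhibition above about 93%, with at least 55% of replicates each passing it, limit read from the data, passing the limit was not always enough; inconclusive = only one of those two conditions holds; inactive = neither condition holds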
GASC1 inh: KDM4C (human) demethylase inhibition | Q9H3R0 | inhibition, % at 12.5 µM | GST-KDM4C 2-372, H3K9me3 peptide, LANCE TR-FRET | 96,000 compounds, 0.15% hits;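 active = mean replicate inhibition above about 25%, with at least 55% of replicates also reaching it, limit read from the data, passing the limit was not always enough; inconclusive = only one of those two conditions met; inactive = neither condition met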
Target sequence (Q9H3R0 2-372 limits assumed): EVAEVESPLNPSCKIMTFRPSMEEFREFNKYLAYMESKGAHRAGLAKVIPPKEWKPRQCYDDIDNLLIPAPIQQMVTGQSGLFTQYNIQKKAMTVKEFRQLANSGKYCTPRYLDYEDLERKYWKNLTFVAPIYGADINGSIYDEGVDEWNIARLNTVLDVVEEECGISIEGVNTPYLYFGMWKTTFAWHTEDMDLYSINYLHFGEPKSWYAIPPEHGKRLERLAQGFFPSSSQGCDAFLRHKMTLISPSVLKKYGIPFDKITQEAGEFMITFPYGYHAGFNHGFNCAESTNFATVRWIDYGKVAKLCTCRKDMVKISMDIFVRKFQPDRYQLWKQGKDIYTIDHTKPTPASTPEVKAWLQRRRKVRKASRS
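Material: GST-tagged GASC-1 (JMJD2C) catalytic fragment, aa 2-372 / Quantity: enzyme final amount 10 nM / Medium: HEPES buffer, pH 7.5, plus ascorbate / Doses: one test concentration per compound / Incubation: 30 min reaction, 60 min detection, RT / Measured by: LANCE TR-FRET / Read-out: inhibition from TR-FRET ratio decrease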
IDH1 mut inh: IDH1 R132H (human) inhibition; O75874; IDH1 R132H reductase, diaphorase/resazurin fluorescence, 60 min; inhibition, % at 10 µM; 70,000 compounds, 0.18% hits; AID 624101; in the data active = inhibition above about 34%; inconclusive = no clear call, values can overlap the other calls; inactive = below about 11%;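 also: 0% = DMSO and 100% = no enzyme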
T cruzi growth-2: inhibitors of T. cruzi proliferation; T. cruzi beta-gal in NIH3T3, GalScreen luminescence, 90 h; inhibition, % at 8.35 µM; AID 651739; 5,600 compounds, 72% hits; shares compounds with T cruzi growth-1;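 active = mean replicate inhibition above about 95% and at least 55% of replicates individually reaching it, limit read from the data; inconclusive = only one of the two criteria is met; inactive = neither criterion is met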
T cruzi growth-3: inhibitors of T. cruzi proliferation; shares compounds with T cruzi growth-1; inhibition, % at 2.09 µM; 5,600 compounds, 21% hits; T. cruzi beta-gal in NIH3T3, GalScreen luminescence, 90 h; AID 651740;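 active = mean inhibition above about 95%, with at least 55% of replicates also reaching it, limit read from the data; inconclusive = meets just one of the two conditions; inactive = meets neither condition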;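 also: plate controls were neutral control median for no effect and positive control median for full effect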
NIH3T3 tox: NIH/3T3 (mouse) viability loss. shares compounds with T cruzi growth-1. NIH/3T3 viability, CellTiter-Glo ATP luminescence, 90 h. cytotoxicity (signal decrease), % at 8.35 µM. 5,600 compounds, 14% hits. AID 651742;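 active = mean signal decrease across replicates above about 35% based on untreated-well scatter, with enough replicates individually passing, limit read from the data; inconclusive = no rule stated though some were filed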;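 also: 0% = median of neutral control wells and 100% = median of positive control wells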
NIH3T3 tox 2: kills mouse NIH/3T3 fibroblasts. shares compounds with T cruzi growth-1. NIH/3T3 viability, CellTiter-Glo ATP luminescence, 90 h. inhibition, % at 24.9 µM. 5,600 compounds, 56% hits. AID 651744;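 active = mean loss of cell viability signal at or above a set limit, and enough replicates individually reaching it; inconclusive = meets only the mean limit or only the replicate share; inactive = meets neither condition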;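 also: 0% = median of neutral control wells and 100% = median of positive control wells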
* marks the source's active call; other numbers are inactive results; ? = inconclusive; · = no result given. Rows were chosen to be rich in hits. Some 5.9% of all compounds tested hit in one or more screens of this group.

SMILES | Pf Dd2 inh | T cruzi growth-1 | GASC1 inh | IDH1 mut inh | T cruzi growth-2 | T cruzi growth-3 | NIH3T3 tox | NIH3T3 tox 2
Cc1ccc(-c2ccc([C@H]3[C@@H](CO)N4CCCCN(C(=O)Nc5cccc(F)c5)C[C@H]34)cc2)cc1 | -27 | 107* | 13 | · | 109* | 115* | 119* | 105*
C[C@H](CO)N1C[C@H](C)[C@H](CN(C)S(=O)(=O)c2ccc(Cl)cc2)Oc2c(NC(=O)CCCCCC(=O)Nc3ccccc3N)cccc2C1=O | -81* | 106* | -2 | · | 114* | 77 | 21 | 8
COc1cccc(S(=O)(=O)N2C[C@@H]3N[C@H](C2)C3c2ccc(-c3cccc(C)c3)cc2)c1 (stereo partly drawn) | 11 | · | 5 | · | · | · | · | ·
COc1cccc(-c2ccc([C@H]3[C@@H](CO)N4CCCCN(C(=O)NC(C)C)C[C@@H]34)cc2)c1 | 25 | 105* | -2 | · | 101* | 41 | 11 | 3
CC(C)NC(=O)N1CCCCN2[C@H](CO)[C@H](c3ccc(C4=CCCC4)cc3)[C@@H]2C1 | 18 | 117* | 2 | · | 113* | 106* | 8 | -8
C/C=C/c1ccc2c(c1)O[C@H](CN(C)Cc1cccnc1)[C@H](C)CN([C@@H](C)CO)S2(=O)=O | 2 | ? | -1 | 2 | 75 | -7 | 3 | 20
CC(C)CC#Cc1ccc2c(c1)O[C@@H](CN(C)CC1CC1)[C@@H](C)CN([C@H](C)CO)S2(=O)=O | -48 | 107* | 3 | -3 | 105* | 52 | 38* | 103*
C[C@@H]1CN([C@H](C)CO)S(=O)(=O)c2ccc(C#Cc3ccc(F)cc3)cc2O[C@H]1CN(C)C(=O)c1ccccn1 | -50 | 88 | 3 | · | · | · | · | ·
C[C@@H]1CCCCO[C@@H](CN(C)Cc2ccc(Cl)c(Cl)c2)[C@@H](C)CN([C@H](C)CO)C(=O)c2cc(NS(=O)(=O)c3cccs3)ccc2O1 | 4 | 115* | -1 | 1 | 97* | 84 | -4 | 50*
C[C@@H]1CN([C@@H](C)CO)C(=O)c2cc(C#CCC3CCCC3)cnc2O[C@H]1CN(C)C(=O)CC1CC1 | -33 | 100* | -2 | 0 | ? | 48 | 21 | 39*
COC(=O)c1c(NC(=O)Cn2cc([N+](=O)[O-])cn2)sc2c1CCCC2 | · | · | · | 0 | · | · | · | ·
C[C@H]1CCCCO[C@@H](CN(C)Cc2ccccc2)[C@@H](C)CN([C@@H](C)CO)C(=O)c2cc(NS(=O)(=O)c3ccccc3)ccc2O1 | -70 | 16 | 2 | -4 | · | · | · | ·
CNC[C@H]1Oc2cc(C#CCC3CCCC3)ccc2S(=O)(=O)N([C@H](C)CO)C[C@@H]1C | -53 | ? | -2 | 0 | 99* | 73 | 29 | 106*
O=C(CC1(O)C(=O)N(Cc2ccccc2)c2ccccc21)c1ccccc1[N+](=O)[O-] (stereo not drawn) | · | · | · | 2 | · | · | · | ·
O=C(Nc1ccc(F)cc1)N1CCCCN2[C@H](CO)[C@H](c3ccc(-c4ccccc4F)cc3)[C@H]2C1 | -17 | 54 | · | · | · | · | · | ·
C[C@H]1CCCCO[C@H](CN(C)C(=O)Nc2cccc3ccccc23)[C@@H](C)CN([C@@H](C)CO)C(=O)c2cc(NC(=O)Nc3ccc(F)cc3)ccc2O1 | 8 | 17 | -2 | · | · | · | · | ·
COc1ccccc1S(=O)(=O)N(C)C[C@H]1Oc2cc(/C=C/c3ccccc3)ccc2S(=O)(=O)N([C@@H](C)CO)C[C@H]1C | -52 | 129* | 1 | 0 | 101* | ? | 40* | 34*
CCn1c(SCC(=O)Nc2cccc(C(F)(F)F)c2)nnc1-c1ccco1 | · | · | · | 0 | · | · | · | ·
CN(C)c1ccc2c(c1)[C@@H]1C[C@H](CC(=O)NCc3ccc(Oc4ccccc4)cc3)O[C@@H](CO)[C@@H]1O2 | -75 | 153* | · | -3 | 47 | 9 | 53* | 55*
C[C@H](CO)N1C[C@H](C)[C@H](CN(C)Cc2ccc(-c3ccccc3)cc2)Oc2cc(C#C[C@@H](C)O)ccc2S1(=O)=O | -67 | 103* | 0 | 0 | 96* | 115* | 52* | 102*
C[C@@H]1CN([C@@H](C)CO)C(=O)c2cc(C3=CCCCC3)cnc2O[C@@H]1CN(C)Cc1ccccc1 | 13 | ? | 0 | -1 | 100* | 33 | -9 | 48*
C[C@@H]1CN([C@H](C)CO)C(=O)c2cc(C#Cc3ccccn3)cnc2O[C@H]1CN(C)Cc1cncnc1 | 10 | 104* | 1 | 0 | 107* | 55 | 13 | 18
CC=Cc1ccc2n(c1=O)C[C@@H]1[C@@H](CO)[C@H](C(=O)N3CCc4ccccc4C3)[C@H]2N1Cc1ccccc1 (mixture of isomers) | -7 | 85 | 0 | · | · | · | · | ·
O=C(C[C@@H]1CC[C@@H]2[C@H](COC[C@@H](O)CN2C(=O)Nc2ccc(Cl)c(Cl)c2)O1)NCc1ccccc1 | 5 | 60 | 0 | · | · | · | · | ·
O=C(Nc1ccccc1)N1CCCCN2[C@H](C1)[C@H](c1ccc(C3=CCCCC3)cc1)[C@@H]2CO | -74 | 110* | -1 | · | 109* | 78 | 16 | 79*
SMILES | Pf Dd2 inh | T cruzi growth-1 | GASC1 inh | IDH1 mut inh | T cruzi growth-2 | T cruzi growth-3 | NIH3T3 tox | NIH3T3 tox 2
C/C=C/c1ccc([C@H]2[C@@H](CO)N(CC3CCCCC3)[C@H]2CNC(C)C)cc1 | -68 | · | · | · | · | · | · | ·
Cc1ccc(S(=O)(=O)Nc2ccc3c(c2)C(=O)N([C@@H](C)CO)C[C@H](C)[C@H](CN(C)Cc2ccc(C(F)(F)F)cc2)O3)cc1 | -6 | 99* | 0 | 0 | 103* | 100* | 10 | 99*
O=C(c1ccc(F)cc1)N1CCCCN2[C@H](CO)[C@H](c3ccc(C#CC4(O)CCCC4)cc3)[C@H]2C1 | -18 | 106* | 0 | · | 72 | 16 | -2 | 1
C[C@H]1CCCCO[C@@H](CN(C)S(=O)(=O)c2ccc(Cl)cc2)[C@@H](C)CN([C@@H](C)CO)C(=O)c2cc(NC(=O)CCC(F)(F)F)ccc2O1 | -83* | 117* | 0 | · | 110* | 73 | -20 | 16
COc1cccc(-c2ccc([C@H]3[C@@H](CO)N4CCCCN(C(=O)c5ccc(F)cc5)C[C@H]34)cc2)c1 | -38 | 108* | 0 | · | 108* | 94 | -18 | 104*
COc1cc(NC(=O)COc2ccc(C)c(C)c2)ccc1NC(=O)c1ccccc1Cl | · | · | · | 0 | · | · | · | ·
O=C(NCc1ccc(F)cc1)[C@H]1[C@H](CO)[C@H]2Cn3c(cccc3=O)[C@@H]1N2Cc1cccnc1 | 11 | 99* | -1 | · | 89 | -13 | -3 | -11
COCC(=O)N1CC[C@@H]2[C@@H](CO)N(C)c3ccc(-c4cccc(OC)c4)cc3[C@@H]21 | 1 | 97* | 1 | · | 108* | 76 | 9 | 2
